# Measured values gathered from unrelated publications.
# Protocols differ between the studies behind these lines.
# ADRA2A: Alpha-2A adrenergic receptor (ADRA2A, Homo sapiens, UniProt P08913)
# LATS1: Serine/threonine-protein kinase LATS1 (LATS1, Homo sapiens, UniProt O95835)
# SLC18A2: Synaptic vesicular amine transporter (SLC18A2, Homo sapiens, UniProt Q05940)
# CA1: Carbonic anhydrase 1 (CA1, Homo sapiens, UniProt P00915)
Structure (SMILES),target,observed,action,technique,pH,measurement,value
Cc1cc(Oc2ncccc2CN2CCN(c3cccc4ccccc34)CC2)ccc1-c1c(C)c(=O)[nH]c(=O)n1C,ADRA2A,ligand displacement,,radioligand,,Ki,0.186 µM
c1cc(-c2ccc(C3CCNCC3)cc2)c2cc[nH]c2n1,LATS1,target engagement in cells,,BRET,,IC50,> 50 µM
Cc1ccccc1N1CCN(CCc2nnc3n2CCCC3)CC1,SLC18A2,transporter uptake,inhibitor,,,IC50,0.566 µM
O=C(Nc1c[nH]nc1-c1nc2cc(CN3CCOCC3)ccc2[nH]1)NC1CC1,LATS1,enzyme activity,inhibitor,radiometric,,IC50,0.073 µM
Cc1cc(Oc2ncccc2CN2CCN(CCc3ccccc3)CC2)ccc1-c1c(C)c(=O)[nH]c(=O)n1C,ADRA2A,ligand displacement,,radioligand,,Ki,2.54 µM
O=c1n(CCCN2CCN(c3cccc(Cl)c3)CC2)nc2ccccn12,SLC18A2,transporter uptake,inhibitor,,,IC50,2.78 µM
CN(C)CCC(c1ccccc1)c1ccccn1 (centres unmarked),CA1,enzyme activity,inhibitor,absorbance,pH 7.4,IC50,20.4 µM
COc1cc2nc(N(C)CCCNC(=O)C3CCCO3)nc(N)c2cc1OC (centres unmarked),SLC18A2,transporter uptake,inhibitor,,,IC50,0.249 µM
Cc1cc(Oc2ncccc2CN2CCN(c3ccccc3)CC2)ccc1-c1c(C)c(=O)[nH]c(=O)n1C,ADRA2A,cAMP,agonist,luciferase,,EC50,10.7 µM
O=C1Nc2ccc(Cl)cc2[C@@](C#CC2CC2)(C(F)(F)F)O1,SLC18A2,transporter uptake,inhibitor,,,IC50,6.12 µM
Nc1nc2c(ncn2COCCO)c(=O)[nH]1,"Carbonic anhydrase 2 (CA2, Homo sapiens, UniProt P00918)",enzyme activity,inhibitor,absorbance,pH 7.4,IC50,13.8 µM
Cc1cc(Oc2ncccc2CN2CCN(c3ccccc3Br)CC2)ccc1-c1c(C)c(=O)[nH]c(=O)n1C,ADRA2A,ligand displacement,,radioligand,,Ki,0.135 µM
CN1CCC(=C2c3ccccc3CC(=O)c3sccc32)CC1,CA1,enzyme activity,inhibitor,absorbance,pH 7.4,IC50,10.3 µM
COc1ccc(Cl)cc1N1CCN(Cc2cccnc2Oc2ccc(-c3c(C)c(=O)[nH]c(=O)n3C)c(C)c2)CC1,ADRA2A,ligand displacement,,radioligand,,Ki,0.0765 µM
Cc1cc(-c2ccnc3[nH]cc(F)c23)cc(F)c1[C@@]1(O)[C@H](C)CN(C(=O)CN)C[C@@H]1C,LATS1,binding,,TR-FRET,,Kd,0.0009 µM
Cc1cc(Oc2ncccc2CN2CCN(c3cccc(F)c3)CC2)ccc1-c1c(C)c(=O)[nH]c(=O)n1C,ADRA2A,ligand displacement,,radioligand,,Ki,0.0887 µM
CN(C)CCCN1c2ccccc2Sc2ccc(Cl)cc21,SLC18A2,transporter uptake,inhibitor,,,IC50,3.4 µM
OC1(c2ccc(-c3ccnc4[nH]cc(F)c34)cc2)CCCNC1 (centres unmarked),LATS1,enzyme activity,inhibitor,radiometric,,IC50,0.026 µM
COc1ccc(CN=c2[nH]c(N3CCC[C@H]3CO)ncc2C(=O)NCc2ncccn2)cc1Cl,SLC18A2,transporter uptake,inhibitor,,,IC50,9.67 µM
O=C(O)c1cc2ccc(C#CC3(O)CCCCC3)cc2n1-c1ccccc1,"Microphthalmia-associated transcription factor (Homo sapiens, UniProt O75030)",binding,,ITC,,Kd,13.4 µM
